An excerpt weighted towards active compounds, which were near 3.5% of everything screened.
MrgX1 ag – activates human MrgX1 receptor signaling; Q96LB2; MrgX1-HEK293 cells, Fluo-4 calcium fluorescence, agonist mode; hits give high values; B-score at 10 µM; actives 0.44% (n = 310,000);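 active means calcium response B-score plate-corrected fluorescence ratio at least 3 library SD, with starting fluorescence B-score inside 5 SD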
Target sequence (Q96LB2 whole entry, looked up): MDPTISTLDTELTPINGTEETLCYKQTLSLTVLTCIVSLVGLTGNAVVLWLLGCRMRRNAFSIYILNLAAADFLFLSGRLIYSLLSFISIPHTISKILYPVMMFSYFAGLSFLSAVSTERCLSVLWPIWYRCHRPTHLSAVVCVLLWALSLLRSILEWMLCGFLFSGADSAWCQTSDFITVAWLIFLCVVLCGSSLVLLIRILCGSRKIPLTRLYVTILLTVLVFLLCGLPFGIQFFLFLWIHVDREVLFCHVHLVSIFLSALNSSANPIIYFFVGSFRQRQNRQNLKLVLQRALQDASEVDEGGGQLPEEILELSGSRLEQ
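Test system: HEK293 cells stably expressing human MrgX1 receptor; amount: 15,000 cells per well; doses: compound delivered in addition one of three; times: overnight plating before 1 h dye loading; detection: Fluo-4 NW calcium-flux fluorescence, kinetic read; read-out basis: B-scored fluorescence response ratio; controls: positive and negative controls per plate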
RGS4 block – human RGS4 inhibition; P49798; HEK293 M3R/RGS4 inducible, Fluo-4 calcium flux; hits give high values; triggered by carbachol at its EC20; B-score at 10 µM; actives 0.45% (n = 310,000);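 active means B-score, a plate-corrected calcium signal, over three deviations above library mean, with baseline fluorescence within five deviations of library mean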;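 further: RGS4 expression induced by doxycycline in cells with stable M3 receptor; B-score is computed from the integrated fluorescence ratio over baseline after carbachol; higher B-score means a larger calcium signal and so more RGS4 inhibition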
Target sequence (P49798 whole entry, looked up): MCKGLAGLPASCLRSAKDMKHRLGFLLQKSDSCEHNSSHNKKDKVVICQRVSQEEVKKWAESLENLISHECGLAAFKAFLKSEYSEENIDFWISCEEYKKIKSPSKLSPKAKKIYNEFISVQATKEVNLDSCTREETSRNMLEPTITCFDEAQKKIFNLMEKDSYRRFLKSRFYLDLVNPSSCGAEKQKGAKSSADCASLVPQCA
MrgX1 allo act – human MrgX1 positive allosteric modulation, primary screen | Q96LB2 | MrgX1-HEK293, Fluo-4 calcium flux, FDSS; hits give high values | B-score at 10 µM | actives 0.63% (n = 310,000) | AID 588675;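 active means plate-corrected calcium response at least 3 library SD above typical, normal starting fluorescence, not activating the receptor alone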;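 further: compound read alongside a low EC10 to EC30 dose of BAM8-22 agonist; peak minus trough fluorescence over baseline measured at the second addition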
MrgX1 antagonist – human MrgX1 receptor antagonism, primary screen. actives 1.3% (n = 310,000). Q96LB2. MRGX1-HEK293 calcium flux, Fluo-4, BAM8-22 antagonism; hits give low values. B-score at 10 µM;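 active means calcium-response B-score plate-corrected more than 3 library SD below zero, starting fluorescence within 5 deviations, no agonist response on first addition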;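 further: peak minus trough fluorescence over baseline after final BAM8-22 challenge near maximal dose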
RGS4 act – potentiators or activators of RGS4 | HEK293 M3R/inducible RGS4, carbachol calcium flux Fluo4; hits give low values | actives 0.92% (n = 310,000) | AID 463111 | B-score at 10 µM;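 active means B-score of the integrated calcium signal more than 4 SD below the library mean, with starting fluorescence not abnormally high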;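 further: negative B-score means reduced calcium response which marks RGS4 activation or potentiation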
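test system = M3R-expressing HEK293 line, RGS4 induced by doxycycline | probe or stimulus = carbachol at ECmax as muscarinic agonist stimulus | timing = dye loading 30 min 37 °C, buffer rest 30 min RT | signal = calcium dye Fluo4 fluorescence | evaluation = B score from integrated fluorescence ratio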
MrgX1 antag conf – human MrgX1 receptor antagonism, re-confirmation screen; shares compounds with MrgX1 antagonist; MrgX1-HEK293, BAM8-22 calcium flux, Fluo-4; hits give low values; remaining BAM8-22 calcium response % of control (hits give low values), % at 10 µM; actives 19% (n = 2,300);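 active means remaining agonist calcium response no higher than 100% minus 3 SD of agonist-only control wells, with starting fluorescence near control levels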;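 further: agonist BAM8-22 given at a near maximal EC90 to ECmax level; peak minus minimum fluorescence divided by baseline after agonist addition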
HEK293 Ca flux – MrgX1 antagonist counter-screen hit in parental HEK293 cells; shares compounds with MrgX1 antagonist; Fluo-4 calcium fluorescence, FDSS; fluorescence ratio F(max-min)/F0 at 10 µM; actives 2% (n = 4,000);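 active means duplicate-averaged calcium fluorescence ratio at least three times the standard deviation of buffer wells, a nonspecific response in parental cells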
HEK293 Ca counter – counter-screen for MrgX1 allosteric activators: effect in parental HEK293 cells; shares compounds with MrgX1 antagonist; parental HEK293 calcium flux, Fluo-4 fluorescence ratio; hits give high values; fluorescence ratio F(max-min)/F0 at 10 µM; actives 0.4% (n = 4,000);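 active means calcium fluorescence ratio, averaged over duplicates, at least 3 SD of the buffer-well ratio, meaning a nonspecific response in receptor-free cells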;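 further: untransfected parental HEK293 lacking MrgX1 used as counterscreen for MrgX1 allosteric activators; fluorescence change taken during the second addition on a kinetic imager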
HEK293 Ca cntr2 – counter-screen for MrgX1 activators: effect in parental HEK293 cells | shares compounds with MrgX1 antagonist | Fluo-4 calcium fluorescence (FDSS); hits give high values | fluorescence ratio F(max-min)/F0 at 10 µM | actives 8.7% (n = 4,000) | AID 624115;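 active means calcium fluorescence ratio at least three times the spread of buffer wells, meaning a non-specific response in parental cells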
Active calls of the source: *; i = inactive; . = no result given.

SMILES | MrgX1 ag | RGS4 block | MrgX1 allo act | MrgX1 antagonist | RGS4 act | MrgX1 antag conf | HEK293 Ca flux | HEK293 Ca counter | HEK293 Ca cntr2
CC1=CC(C)(C)N2C(=O)C3(C(C#N)=C(N)OC4=C3C(=O)CCC4)c3c(C)c(C)cc1c32 (configuration not stated) | i | i | i | i | i | . | . | . | .
CCCc1nc2ccccc2c(=O)n1CC(=O)c1ccccc1 | i | i | i | -5.8* | i | i | i | i | i
COc1cc(CNCCSc2nnnn2C)cc(Br)c1OCc1ccccc1F | i | i | i | i | i | . | . | . | .
CCCCSc1nc(C)cc(SCC(=O)N/N=C/c2ccccc2)n1 | i | i | i | i | i | . | . | . | .
CCc1cc(=O)[nH]c(SCc2ccc(C)cc2)n1 | i | i | i | -4.7* | i | i | i | i | i
Nc1nonc1-c1noc(CCCN2C(=O)c3ccccc3C2=O)n1 | i | i | i | -6.6* | i | i | i | i | i
O=C(CSCc1c(F)cccc1Cl)NCc1cccnc1 | i | i | i | i | i | . | . | . | .
Cc1ccc(Cn2nnc(C(=O)Nc3cc(C)ccc3C)c2N)cc1 | i | i | i | -4.6* | i | i | i | i | i
CC(C)C[C@@H](CC#N)N1CCN(Cc2ccccc2)CCC1=O | i | i | i | i | i | . | . | . | .
O=C1CC(N2CCN(Cc3ccccc3)CC2)C(=O)N1CCc1ccccc1 (configuration not stated) | i | i | i | -5.4* | i | i | i | i | i
CSc1nc2ccc3nc(NC(=O)c4ccccc4)sc3c2s1 | i | i | i | -7.4* | i | i | i | i | i
CN(Cc1ccco1)S(=O)(=O)c1cc(F)ccc1CN1C(=O)c2cccnc2C1=O | i | i | i | -4.9* | i | i | i | i | i
Cc1nn(C)c(C)c1CN(Cc1nc(CCC(C)C)no1)C(C)C | i | i | i | -4.6* | i | i | i | i | i
CCC(=O)Nc1ccc(Br)cn1 | i | i | i | -5.4* | i | i | i | i | i
O=C(NCCc1cn2ccsc2n1)c1cccs1 | i | i | i | -6.3* | i | i | i | i | i
O=C(Nc1ccc(Cl)c(Cl)c1)Nc1ccccc1NS(=O)(=O)c1cccs1 | i | i | i | -7.3* | i | 74%* | i | i | i
Cc1ccc(-c2cc(C(=O)Nc3cccnc3)c3ccccc3n2)o1 | i | i | i | i | i | . | . | . | .
CC(=O)Oc1ccc(C(=O)NC(C)CCc2ccccc2)cc1 (configuration not stated) | i | i | i | i | i | . | . | . | .
Cn1c(O)c(N=NC(=O)Cn2ccc(C(F)(F)F)n2)c2ccccc21 | i | i | i | -6.3* | i | i | i | i | i
CCCc1nnc(-c2ccc(OC)cc2)o1 | i | i | i | -6* | i | i | i | i | i
O=C(Nc1ccccc1)Nc1cccc(C(F)(F)F)c1 | i | i | i | -5.2* | i | 84%* | i | i | i
CC1CN(C(=O)Nc2ccc(Br)cc2Cl)CC(C)O1 (configuration not stated) | i | i | i | -6.4* | i | i | i | i | i
c1ccc(-c2nc3ccccc3[nH]2)nc1 | i | i | i | i | i | . | . | . | .
COc1ccc(CCN2CC(C(=O)N(C)Cc3ccc(C)o3)CCC2=O)cc1 (configuration not stated) | i | i | i | i | i | . | . | . | .
O=C(NCc1nnc(SCC(=O)N2CCN(c3ccccc3)CC2)o1)c1c(F)cccc1F | i | i | i | -5.7* | i | i | i | i | i
SMILES | MrgX1 ag | RGS4 block | MrgX1 allo act | MrgX1 antagonist | RGS4 act | MrgX1 antag conf | HEK293 Ca flux | HEK293 Ca counter | HEK293 Ca cntr2
Cc1cc(C)cc(C(=O)NCC(=O)OCC(=O)NCc2ccco2)c1 | i | i | i | i | i | . | . | . | .
COc1ccc(C2(O)CCN(CC(=O)Nc3nc(-c4ccccc4)cs3)CC2)cc1 | i | i | i | i | i | . | . | . | .
Cc1ccc(C2=NC3(CCCCC3)NC2=S)cc1 | i | i | i | i | i | . | . | . | .
CC(C)(CO)NC(=O)Nc1ccc(Cl)c(Cl)c1 | i | i | i | -7.7* | i | i | i | i | i
CCOC(=O)CSC1=C(C#N)C(c2ccccc2Cl)C(C(=O)OC)C(=O)N1 (configuration not stated) | i | i | i | -4.8* | i | i | i | i | i
COc1ccc(-n2c(=S)[nH]c3cc(C(=O)NCc4cccnc4)ccc3c2=O)cc1 | i | i | i | i | i | . | . | . | .
COc1ccc(C(=O)Oc2ccc3c(C)cc(=O)oc3c2C(C)=O)cc1 | i | i | i | -4.6* | i | i | i | i | i
O=C(Nc1cc2c3c(c1)CC(=O)N3CCC2)c1ccco1 | i | i | i | i | i | . | . | . | .
CCOc1ccc(C2C(C#N)=C(C)NC3=C2C(=O)c2ccccc23)cc1 (configuration not stated) | i | i | i | i | i | . | . | . | .
CCCOC(=O)c1ccc(NC(=O)CC(C)(C)C)cc1 | i | i | i | -4.5* | i | i | i | i | i
CCOc1ccc(NC(=O)Nc2nc(SCC)ns2)cc1 | i | i | i | -6.3* | i | 78%* | i | i | i
COc1ccc(CCN2CCCn3c2nc2c3c(=O)n(CC(C)C)c(=O)n2C)cc1OC | i | i | i | -6.1* | i | 68%* | i | i | i
Cc1ccc(C(NC(=O)N2CCOCC2)C(Cl)(Cl)Cl)cc1F (configuration not stated) | i | i | i | -5.3* | i | 81%* | i | i | i
CCOC(=O)C1=C(O)C(=O)N(Cc2ccccc2)CC1 | i | i | i | i | i | . | . | . | .
COc1ccccc1NS(=O)(=O)c1cc(NC(=O)c2ccc(Cl)nc2)ccc1Cl | i | i | i | -14* | i | 54%* | i | i | i
